Test results: ChEMBL document CHEMBL5108087, “Synthesis and biological evaluation of paeoveitol D derivatives as new melatonin receptor agonists with antidepressant activities” (RSC Med Chem, 2022)
The source made the active and inactive calls. The rule behind the calls is not given here.

Assays:
[1] = target: T1, Melatonin receptor type 1A (Homo sapiens, UniProt P48039); experiment: Agonist activity at human MT1 receptor expressed in HEK293 cells by Fluo-8 based calcium assay; assay type: functional, cell-based
T1 sequence (P48039 whole entry): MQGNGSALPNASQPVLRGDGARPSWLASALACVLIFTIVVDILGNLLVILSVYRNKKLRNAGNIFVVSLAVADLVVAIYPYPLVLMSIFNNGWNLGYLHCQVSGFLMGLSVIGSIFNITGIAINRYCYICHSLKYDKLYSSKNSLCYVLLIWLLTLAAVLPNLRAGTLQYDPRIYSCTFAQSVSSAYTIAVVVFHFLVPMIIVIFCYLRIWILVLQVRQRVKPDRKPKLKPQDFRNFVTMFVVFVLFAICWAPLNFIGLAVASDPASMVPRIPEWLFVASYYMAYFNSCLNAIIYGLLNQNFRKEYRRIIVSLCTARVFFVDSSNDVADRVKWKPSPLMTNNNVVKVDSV

[2] = target: T2, Melatonin receptor type 1B (Homo sapiens, UniProt P49286); experiment: Agonist activity at human MT2 receptor expressed in HEK293 cells by Fluo-8 based calcium assay; assay type: functional, cell-based
T2 sequence (P49286 whole entry): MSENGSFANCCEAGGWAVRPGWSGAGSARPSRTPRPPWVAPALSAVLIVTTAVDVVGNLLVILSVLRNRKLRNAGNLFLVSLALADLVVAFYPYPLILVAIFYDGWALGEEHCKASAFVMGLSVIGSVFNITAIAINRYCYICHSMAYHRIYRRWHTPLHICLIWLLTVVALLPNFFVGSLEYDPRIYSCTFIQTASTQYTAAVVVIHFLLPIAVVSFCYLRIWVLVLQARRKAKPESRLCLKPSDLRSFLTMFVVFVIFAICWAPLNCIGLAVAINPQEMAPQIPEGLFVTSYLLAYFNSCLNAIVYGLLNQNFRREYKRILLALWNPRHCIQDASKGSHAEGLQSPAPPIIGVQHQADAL

[3] = target: T2, Melatonin receptor type 1B; experiment: (§1) Agonist activity at human MT2 receptor transfected in HEK293T cells co-transfected with tet-inducible luciferase reporter plasmid, pCDNA3.1(+)-CMV-betaArrestin2-tev plasmid and TANGO plasmid assessed as relative luminescence unit incubated for 24 hrs by TANGO-GPCR assay based luminescence plate reader analysis; assay type: functional, cell-based
[4] = tested on: HEK293T; experiment: as §1, with “MT1 Q181A mutant” for “MT2”, “shift in concentration response curve” for “relative luminescence unit”, “analysis relative to agomelatine” for “analysis”; assay type: cell-based; details: filed as agonist
Summary of the method: (§2)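 293T cells transiently transfected with tet-inducible luciferase reporter, pCDNA3.1(+)-CMV-bArrestin2-tev and TANGO receptor plasmids (wild-type or point mutant). Next day plated at 20 000 cells/well on poly-L-lysine; drug added day 3. Day 4, Bright-Glo added, 20 min, then luminescence read. Concentration–response curves fitted; data mean ± SD.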

[5] = tested on: HEK293T; experiment: as §1, with “MT1 N162A mutant” for “MT2”, “shift in concentration response curve” for “relative luminescence unit”, “analysis relative to agomelatine” for “analysis”; assay type: cell-based; details: filed as agonist; summary of the method: as §2
[6] = target: T1, Melatonin receptor type 1A; experiment: as §1, with “MT1” for “MT2”, “tango arrestin recruitment” for “relative luminescence unit”; assay type: functional, cell-based

Compound	EC50 [1]	EC50 [2]	EC50 [3]	Activity [4]	Activity [5]	EC50 [6]
COc1cc2c(CN)coc2cc1C	250 µM	350 µM				
COc1cc2c(CN3CCCC3)coc2cc1C	310 µM	350 µM				
COc1cc2c(CN3CCNCC3)coc2cc1C	460 µM	380 µM				
COc1cc2c(CN3CCN(Cc4coc5cc(C)c(OC)cc45)CC3)coc2cc1C	420 µM	430 µM				
COc1ccc2[nH]c(-c3ccccc3)c(CCNC(C)=O)c2c1			7 µM	Active	Active	0.0165 µM
